Source: ChEMBL document CHEMBL3525987, “Assessment of exposure of metabolites in preclinical species and humans at steady state from the single-dose radiolabeled absorption, distribution, metabolism, and excretion studies: a case study” (Drug Metab Dispos, 2012)

What was measured:
Rattus norvegicus = test: Cmax as total radioactivity in male Sprague-Dawley rat plasma at 10 mg/kg, po administered as single dose via gavage by LC-MS/MS analysis; format: ADME, organism-based; set-up: dose 10 mg/kg, dosed compound name [14C]lixivaptan, route oral; conditions: in vivo
Summary of the method: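 Jugular-cannulated Sprague-Dawley rats (5/gender) were fasted 18 h and gavaged once with 10 mg/kg [14C]lixivaptan suspended in water/pluronic F68. K2EDTA blood was taken at 0.25–168 h, with donor blood replaced from 1 h on. Total radioactivity was read by LSC (ng-equiv/ml) and parent by validated LC-MS/MS. Noncompartmental Cmax, log-linear kel and trapezoidal AUC followed.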

Canis familiaris = test: Cmax as total radioactivity in male beagle dog plasma at 10 mg/kg, po administered as single dose by LC-MS/MS analysis; format: ADME, organism-based, Canis lupus familiaris; set-up: dose 10 mg/kg, dosed compound name [14C]lixivaptan, route oral; conditions: in vivo
Summary of the method: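 Four male beagles were fasted 18 h and gavaged once with 10 mg/kg (2 ml/kg) [14C]lixivaptan as a 5.0 mg/ml water/pluronic F68 suspension. Jugular K2EDTA blood was sampled from 0.25 to 168 h. Plasma total radioactivity was counted by LSC as ng-equiv/ml and lixivaptan by validated LC-MS/MS. Noncompartmental Cmax, t1/2 and trapezoidal AUC were derived.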

[1] = Drug recovery in feces of human at […], po administered as single dose measured after 168 hrs by liquid scintillation counting; format: ADME, organism-based; set-up: dosed compound name [14C]lixivaptan, route oral; conditions: in vivo
Summary of the method: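 Healthy male volunteers given single oral 100 mg (200 µCi) [14C]drug capsules after ≥10 h fast. Urine at 0-4, 4-8, 8-12, 12-24 h then 24-h intervals; feces as passed, to 168 h. Urine LSC; feces homogenized in water, combusted, LSC; % of dose.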

[2] = Drug recovery in feces of female Sprague-Dawley rat at 10 mg/kg, po administered as single dose via gavage measured after 168 hrs by liquid scintillation counting; format: ADME, organism-based; set-up: dose 10 mg/kg, dosed compound name [14C]lixivaptan, route oral; conditions: in vivo
Summary of the method: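 Intact SD rats (3/gender) dosed by gavage with [14C]drug 10 mg/kg (10 ml/kg, pluronic F68/water), housed in metabolism cages; urine and feces at 0-8, 8-24 h, then every 24 h to 7 days. Urine counted by LSC; feces homogenized 20% w/w in water, combusted, trapped CO2 counted; cage wash/debris included; % of dose.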

Homo sapiens [3] = test: AUC in human at 100 mg, po qd for 7 days; format: ADME, organism-based, Plasma; set-up: dosed compound name [14C]lixivaptan; conditions: in vivo, 168 h
Homo sapiens [4] = test: Drug level in human plasma at 100 mg, po administered as single dose measured after 36 hrs by liquid scintillation counting; format: ADME, organism-based; set-up: dosed compound name [14C]lixivaptan; conditions: in vivo
Summary of the method: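 Healthy male volunteers fasted ≥10 h, given single oral 100 mg (200 µCi) [14C]drug as two 50-mg capsules with 250 ml water. Plasma (from ~50 ml blood) at 0.5, 2, 4, 8, 12, 24, 36 h, profiled per subject. Acetonitrile extraction, C18 radio-HPLC with 0.2% formic acid acetonitrile/water gradient, on-line radioactivity detection as % plasma radioactivity; ng-equiv/ml from % × total radioactivity.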

- Cmax (Rattus norvegicus): 2820 ngequiv/ml
- Cmax (Canis familiaris): 3570 ngequiv/ml
- Radiolabel recovery [1]: 63.7%
- Radiolabel recovery [2]: 92%
- AUC (Homo sapiens [3]): 1860 ng.Eq.hr/ml
- Compound recovery (Homo sapiens [4]): 3.6%
SMILES: Cc1ccc(F)cc1[14C](=O)Nc1ccc(C(=O)N2Cc3cccn3Cc3ccccc32)c(Cl)c1
